RGS4 block – human RGS4 inhibition | P49798 | HEK293 M3R/RGS4 inducible, Fluo-4 calcium flux; stronger effect = higher value; triggered by carbachol at its EC20 | B-score at 10 µM | 0.45% of 310,000 active;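 active means B-score, a plate-corrected calcium signal, over three deviations above library mean, with baseline fluorescence within five deviations of library mean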;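 further: RGS4 expression induced by doxycycline in cells with stable M3 receptor; B-score is computed from the integrated fluorescence ratio over baseline after carbachol; higher B-score means a larger calcium signal and so more RGS4 inhibition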
Target sequence (P49798 whole entry, looked up): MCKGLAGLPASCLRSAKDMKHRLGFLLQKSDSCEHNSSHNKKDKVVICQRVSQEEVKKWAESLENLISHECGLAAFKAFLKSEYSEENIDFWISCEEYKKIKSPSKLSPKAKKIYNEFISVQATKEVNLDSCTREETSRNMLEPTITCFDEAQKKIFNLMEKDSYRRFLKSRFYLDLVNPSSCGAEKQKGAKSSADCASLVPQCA
MrgX1 antag – antagonists of human MrgX1 receptor; Q96LB2; MRGX1-HEK293 calcium flux, Fluo-4, BAM8-22 antagonism; stronger effect = lower value; B-score at 10 µM; 1.3% of 310,000 active; AID 588676;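 active means calcium-response B-score plate-corrected more than 3 library SD below zero, starting fluorescence within 5 deviations, no agonist response on first addition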;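 further: peak minus trough fluorescence over baseline after final BAM8-22 challenge near maximal dose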
Target sequence (Q96LB2 whole entry, looked up): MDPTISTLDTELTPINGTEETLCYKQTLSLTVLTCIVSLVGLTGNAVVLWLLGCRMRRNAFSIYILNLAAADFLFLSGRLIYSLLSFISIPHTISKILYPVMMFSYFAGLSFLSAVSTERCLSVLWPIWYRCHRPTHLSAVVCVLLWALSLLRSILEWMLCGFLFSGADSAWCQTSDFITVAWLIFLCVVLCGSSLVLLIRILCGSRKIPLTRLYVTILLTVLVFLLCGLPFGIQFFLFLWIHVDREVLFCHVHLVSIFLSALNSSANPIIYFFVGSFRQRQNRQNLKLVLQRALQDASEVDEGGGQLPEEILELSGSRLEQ
MrgX1 ag – activates human MrgX1 receptor signaling; Q96LB2; MrgX1-HEK293 cells, Fluo-4 calcium fluorescence, agonist mode; stronger effect = higher value; B-score at 10 µM; 0.44% of 310,000 active; AID 588627;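 active means calcium response B-score plate-corrected fluorescence ratio at least 3 library SD, with starting fluorescence B-score inside 5 SD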
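Material: HEK293 cells stably expressing human MrgX1 receptor | Quantity: 15,000 cells per well | Times: Cells plated overnight, dye loaded 0.5 h 37 °C, 0.5 h room temperature | Measured by: Kinetic Fluo-4 NW fluorescence of intracellular calcium | Control set: Positive and negative controls per plate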
RGS4 pot – potentiators or activators of RGS4. B-score at 10 µM. HEK293 M3R/inducible RGS4, carbachol calcium flux Fluo4; stronger effect = lower value. 0.92% of 310,000 active;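 active means B-score of the integrated calcium signal more than 4 SD below the library mean, with starting fluorescence not abnormally high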;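 further: negative B-score means reduced calcium response which marks RGS4 activation or potentiation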
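Assay system: Inducible-RGS4 HEK293 cells carrying M3 receptor | Schedule: Compound preincubation 20 min at room temperature before agonist | Signal: Kinetic calcium fluorescence imaging with Fluo4-AM dye, 2 µM | Read-out basis: B score from integrated fluorescence ratio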
MrgX1 allo act – human MrgX1 positive allosteric modulation, primary screen; MrgX1-HEK293, Fluo-4 calcium flux, FDSS; stronger effect = higher value; 0.63% of 310,000 active; Q96LB2; AID 588675; B-score at 10 µM;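 active means plate-corrected calcium response at least 3 library SD above typical, normal starting fluorescence, not activating the receptor alone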;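 further: compound read alongside a low EC10 to EC30 dose of BAM8-22 agonist; peak minus trough fluorescence over baseline measured at the second addition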
MrgX1 PAM conf – human MrgX1 positive allosteric modulation, re-confirmation | 13% of 1,200 active | AID 602413 | activation (ratio percentage), % at 10 µM | MrgX1-HEK293, Fluo-4 calcium fluorescence, FDSS | shares compounds with MrgX1 allo act;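 active means ratio at least 3 SD above the weak peptide control, stable starting fluorescence, no direct agonism earlier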;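 further: compound followed by low BAM8-22 agonist challenge near EC20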
HEK293 Ca flux – activity in parental HEK293 cells lacking MrgX1; shares compounds with MrgX1 antag; Fluo-4 calcium fluorescence, FDSS; fluorescence ratio F(max-min)/F0 at 10 µM; 2% of 4,000 active;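 active means duplicate-averaged calcium fluorescence ratio at least three times the standard deviation of buffer wells, a nonspecific response in parental cells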
HEK293 Ca counter – counter-screen for MrgX1 allosteric activators: effect in parental HEK293 cells; shares compounds with MrgX1 antag; parental HEK293 calcium flux, Fluo-4 fluorescence ratio; stronger effect = higher value; fluorescence ratio F(max-min)/F0 at 10 µM; 0.4% of 4,000 active; AID 624114;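 active means calcium fluorescence ratio, averaged over duplicates, at least 3 SD of the buffer-well ratio, meaning a nonspecific response in receptor-free cells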;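 further: untransfected parental HEK293 lacking MrgX1 used as counterscreen for MrgX1 allosteric activators; fluorescence change taken during the second addition on a kinetic imager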
HEK293 Ca cntr2 – activity in parental HEK293 cells lacking MrgX1 receptor | shares compounds with MrgX1 antag | Fluo-4 calcium fluorescence (FDSS); stronger effect = higher value | fluorescence ratio F(max-min)/F0 at 10 µM | 8.7% of 4,000 active | AID 624115;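 active means calcium fluorescence ratio at least three times the spread of buffer wells, meaning a non-specific response in parental cells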
A number is an active result. The list is not random: actives were taken first. Their share in the collection is about 3.5%.

For CC1C(=O)N2CCCc3cc(S(=O)(=O)N4CCC(C(N)=O)CC4)cc1c32 (stereo unspecified) the results were RGS4 block inactive, MrgX1 antag inactive, MrgX1 ag inactive, RGS4 pot inactive and MrgX1 allo act inactive.
`O=C(NC1CCCC1)c1nc2c(nnn2Cc2ccccc2Cl)c(=O)[nH]1` gave RGS4 block inactive, MrgX1 antag inactive, MrgX1 ag inactive, RGS4 pot inactive and MrgX1 allo act inactive.
Screening COc1ccccc1NC(=O)NCCN1CCCCC1 returned RGS4 block inactive, MrgX1 antag inactive, MrgX1 ag inactive, RGS4 pot inactive and MrgX1 allo act inactive.
For Cc1ccc2[nH]c(C(=O)N3CCCCC3)cc2c1 the results were RGS4 block inactive, MrgX1 antag inactive, MrgX1 ag inactive, RGS4 pot inactive, MrgX1 allo act 17, MrgX1 PAM conf inactive, HEK293 Ca flux inactive, HEK293 Ca counter inactive and HEK293 Ca cntr2 inactive.
`N#Cc1ccc(/C=C/C(=O)c2ccco2)cc1` gave RGS4 block inactive, MrgX1 antag inactive, MrgX1 ag inactive, RGS4 pot inactive and MrgX1 allo act inactive.
For COc1ccc2cc(C(=O)N3CCc4ccccc43)[nH]c2c1 the results were RGS4 block inactive, MrgX1 antag inactive, MrgX1 ag inactive, RGS4 pot inactive and MrgX1 allo act inactive.
Screening CCc1nnc(NC(=O)CSc2nnc(-c3cc4ccccc4cc3O)n2CC)s1 returned RGS4 block inactive, MrgX1 antag inactive, MrgX1 ag inactive, RGS4 pot inactive and MrgX1 allo act inactive.
COc1ccccc1-n1c(=O)c2c3c(sc2n2c(SC)nnc12)CCC3 was read as RGS4 block inactive, MrgX1 antag inactive, MrgX1 ag inactive, RGS4 pot inactive, MrgX1 allo act 15, MrgX1 PAM conf inactive, HEK293 Ca flux inactive, HEK293 Ca counter inactive and HEK293 Ca cntr2 inactive.
Screening O=C(NCCCNC(=O)c1ccc(-c2cccc(Cl)c2)o1)c1cnccn1 returned RGS4 block inactive, MrgX1 antag inactive, MrgX1 ag inactive, RGS4 pot inactive, MrgX1 allo act 13, MrgX1 PAM conf inactive, HEK293 Ca flux inactive, HEK293 Ca counter inactive and HEK293 Ca cntr2 inactive.
For COc1ccc(OC)c(N(CC(=O)N2CCN(c3cc(Cl)ccc3C)CC2)S(C)(=O)=O)c1 the results were RGS4 block inactive, MrgX1 antag inactive, MrgX1 ag inactive, RGS4 pot inactive, MrgX1 allo act 29, MrgX1 PAM conf 93%, HEK293 Ca flux inactive, HEK293 Ca counter inactive and HEK293 Ca cntr2 54.
Cc1ccc2nc(SC(C)C(=O)N3CCOCC3)[nH]c2c1 (stereo unspecified) was read as RGS4 block inactive, MrgX1 antag inactive, MrgX1 ag inactive, RGS4 pot inactive, MrgX1 allo act 7.3, MrgX1 PAM conf inactive, HEK293 Ca flux inactive, HEK293 Ca counter inactive and HEK293 Ca cntr2 inactive.
COc1ccccc1NC(=O)NNC(=O)c1ccc2c(c1)NC(=O)C(C)(C)O2 was read as RGS4 block inactive, MrgX1 antag inactive, MrgX1 ag inactive, RGS4 pot inactive, MrgX1 allo act 19.9, MrgX1 PAM conf inactive, HEK293 Ca flux inactive, HEK293 Ca counter inactive and HEK293 Ca cntr2 inactive.
For Cc1ccccc1-c1cc(C(=O)N2CCCC2)c2ccccc2n1 the results were RGS4 block inactive, MrgX1 antag inactive, MrgX1 ag inactive, RGS4 pot inactive and MrgX1 allo act inactive.
For CCN(CC)S(=O)(=O)c1cccc(NC(=O)COC(=O)C2CC3C=CC2C3)c1 (stereo unspecified) the results were RGS4 block inactive, MrgX1 antag inactive, MrgX1 ag inactive, RGS4 pot inactive, MrgX1 allo act 6.5, MrgX1 PAM conf inactive, HEK293 Ca flux inactive, HEK293 Ca counter inactive and HEK293 Ca cntr2 inactive.

From PubChem
